Values belong to the molecule of their own block, whether it stands above or below them.
Columns and labels:
[1] = species on record: Canis lupus familiaris; assay: Percentage inhibition of free fatty acid liberation at 100 uM determined in canine myocardial lipase assay; assay type: functional
Method in brief: (§1)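 Lipases were extracted from washed canine heart membranes with buffer, heparin and a little Triton X-100. The reaction ran in an oil-water emulsion of triolein with [3H]triolein tracer, 50 mM Tris pH 6.8 and 0.5% BSA. Compound was at 100 µM (3.0% DMSO final), tested in duplicate. Released [3H]oleic acid was extracted into hexane, separated from triolein and scintillation counted.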

[2] = species on record: Rattus norvegicus; assay: Concentration required for inhibition of adipocyte lipolysis in rat adipocyte assay was determined at 200 uM concentration.; assay type: functional
Method in brief: (§2)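 Rat adipocytes were prepared by collagenase digestion of abdominal fat pads from male rats (200–250 g) in gassed Krebs-bicarbonate buffer. Lipolysis was driven by 3 µM epinephrine plus 10 µM methylisobutylxanthine. Compound was added from a 20 mM DMSO or water stock to a final 200 µM (1% DMSO), then incubated 1 h at 37 °C under 95:5 O2/CO2. Released glycerol was quantified with glycerol dehydrogenase.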

[3] = (§3) Concentration required for inhibition of free fatty acid liberation in Canine myocardial lipase assay; assay type: tissue-based, Canis lupus familiaris, Myocardium
[4] = species on record: Rattus norvegicus; assay: Concentration required for inhibition of adipocyte lipolysis in rat adipocyte assay was determined; assay type: functional
Method in brief: (§4)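 Abdominal fat pads from male rats (200–250 g) were collagenase-digested for 1 h at 37 °C in Krebs-bicarbonate buffer gassed with 95:5 O2/CO2, then washed twice. Cells were stimulated with epinephrine (3 µM) plus methylisobutylxanthine (10 µM). Compound was added from DMSO or water stock and incubated 1 h at 37 °C. The run was stopped on ice, and glycerol in the aqueous phase was measured by glycerol dehydrogenase (NAD→NADH).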

[5] = species on record: Rattus norvegicus; assay: Percent inhibition of adipocyte lipolysis in rat adipocyte assay was determined at 30 uM concentration.; assay type: functional; method in brief: as §4
[6] = species on record: Canis lupus familiaris; assay: Percent inhibition of free fatty acid liberation at 100 uM was determined in Canine myocardial lipase assay; method in brief: as §1
[7] = species on record: Rattus norvegicus; assay: Concentration required for inhibition of adipocyte lipolysis in rat adipocyte assay was determined at 3 uM concentration.; assay type: functional
Method in brief: (§5)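 Abdominal fat pads from male rats (200–250 g) in Krebs-bicarbonate buffer gassed 95:5 O2/CO2, collagenase-digested 1 h at 37 °C, washed twice. Lipolysis stimulated with epinephrine (3 µM) plus methylisobutylxanthine (10 µM); compounds added from 20 mM DMSO or water stock (final DMSO 1%). Incubated 1 h at 37 °C under O2/CO2, stopped on ice. Medium glycerol measured by glycerol dehydrogenase (NAD to NADH).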

[8] = species on record: Rattus norvegicus; assay: Percent inhibition of adipocyte lipolysis in rat adipocyte assay was determined at 200 uM concentration.; assay type: functional; method in brief: as §2
[9] = species on record: Rattus norvegicus; assay: Percent inhibition of adipocyte lipolysis in rat adiposite assay was determined at 3 uM concentration.; assay type: functional; method in brief: as §5
[10] = as §3; assay type: functional, tissue-based, Canis lupus familiaris, Myocardium
[11] = species on record: Rattus norvegicus; assay: Percent inhibition of adipocyte lipolysis in rat adipocyte assay was determined at 100 uM concentration.; assay type: functional; method in brief: as §5
[12] = species on record: Rattus norvegicus; assay: Percent inhibition of adipocyte lipolysis in rat adipocyte assay was determined at 3 uM concentration.; assay type: functional; method in brief: as §5
[13] = species on record: Rattus norvegicus; assay: Percent inhibition of adipocyte lipolysis in rat adipocyte assay was determined at 100 uM; assay type: functional; method in brief: as §4
[14] = species on record: Rattus norvegicus; assay: Percent inhibition of adipocyte lipolysis in rat adipocyte assay was determined at 3 uM; assay type: functional; method in brief: as §5
[15] = species on record: Rattus norvegicus; assay: Inhibitory concentration (IC50) of adipocyte lipolysis in rat adipocyte assay was determined

SMILES: O=C(O)c1cccnc1 [NIACIN]
IC50 [3]: 13 µM

SMILES: COc1ccccc1NC(=O)Oc1cccc2cccnc12
IC50 [3]: 40 µM
IC50 [4]: 7 µM

SMILES: O=C(Nc1cccc(C(F)(F)F)c1)Oc1cccc2cccnc12
inhibition [1]: 56%
inhibition at 3 µM [7]: 7%

SMILES: CCOC(=O)c1ccc(NC(=O)Oc2ccc3cccnc3c2)cc1
inhibition at 200 µM [8]: 18%
inhibition [6]: 46%

SMILES: Cc1ccc(NC(=O)Oc2cccc3cccnc23)cc1
inhibition [1]: 63%
Inhibition [9]: 76%

SMILES: COc1ccc(CCNC(=O)Oc2cccc3cccnc23)cc1
inhibition [1]: 70%
inhibition at 100 µM [11]: 98%

SMILES: Cc1ccc2cccc(OC(=O)Nc3ccccc3)c2n1
inhibition at 3 µM [12]: 29%
inhibition [1]: 68%

SMILES: COc1cccc(NC(=O)Oc2cccc3cccnc23)c1
IC50 [10]: 18 µM
IC50 [4]: 7 µM

SMILES: COc1ccc(OC(=O)Nc2cccc3cccnc23)cc1
inhibition at 30 µM [5]: 3%
inhibition [6]: 75%

SMILES: Cc1cnc(C(=O)O)c[n+]1[O-] [ACIPIMOX]
IC50 [10]: 39 µM

SMILES: COc1ccc(NC(=O)Oc2cccc3ocnc23)cc1
IC50 [10]: 7 µM
IC50 [4]: 2.4 µM

SMILES: Cc1ccc2cccc(OC(=O)Nc3ccc(Br)cc3)c2n1
inhibition at 3 µM [12]: 5%
inhibition [1]: 68%

SMILES: Cc1ccccc1NC(=O)Oc1cccc2cccnc12
inhibition [1]: 7%
inhibition at 3 µM [7]: 40%

SMILES: Cc1cccc(NC(=O)Oc2cccc3cccnc23)c1
inhibition [1]: 64%
Inhibition [9]: 84%

SMILES: O=C(Nc1cccc(Cl)c1)Oc1cccc2cccnc12
inhibition [1]: 41%
inhibition at 3 µM [14]: 5%

SMILES: COc1ccccc1NC(=O)Oc1cccc2ncccc12
inhibition at 200 µM [8]: 31%
IC50 [10]: 48 µM

SMILES: COc1ccc(NC(=O)Oc2ccc3cccnc3c2)cc1
inhibition at 30 µM [5]: 0%
inhibition [1]: 60%

SMILES: O=C(Nc1ccccc1C(F)(F)F)Oc1ccc2cccnc2c1
inhibition [1]: 12%

SMILES: O=C(NCCCCCCNC(=O)ON=C1CCCCC1)ON=C1CCCCC1
IC50 [10]: 4 µM
IC50 [4]: 1 µM

SMILES: COc1ccc(CCNC(=O)Oc2ccc3cccnc3c2)cc1
inhibition [1]: 97%
inhibition at 100 µM [11]: 84%

SMILES: COc1ccc(NC(=O)Oc2ccc3ncccc3c2)cc1
inhibition at 30 µM [5]: 8%
inhibition [6]: 64%

SMILES: COc1ccccc1NC(=O)Oc1ccc2cccnc2c1
IC50 [3]: 48 µM
IC50 [4]: 80 µM

SMILES: COc1ccccc1NC(=O)Oc1ccc2ncccc2c1
IC50 [3]: 42 µM
IC50 [4]: 30 µM

SMILES: O=C(Nc1ccc(Cl)cc1)Oc1cccc2cccnc12
inhibition at 3 µM [12]: 52%
inhibition [1]: 58%

SMILES: COc1ccc(NC(=O)Oc2cccc3cccnc23)cc1
IC50 [15]: 0.1 µM
IC50 [10]: 17 µM

SMILES: COc1ccc(NC(=O)Oc2ccc(S(=O)(=O)O)c3cccnc23)cc1
inhibition at 200 µM [8]: 14%
inhibition [1]: 83%

Further lines, with some results ahead:

inhibition [1]: 45%
SMILES: Cc1ccccc1NC(=O)Oc1ccc2cccnc2c1
inhibition at 200 µM [2]: 20%

inhibition [6]: 63%
SMILES: COc1ccc(NC(=O)Oc2cccc3ncccc23)cc1
inhibition at 30 µM [5]: 1%

inhibition [1]: 65%
IC50 [7]: 0.2 µM
SMILES: COc1ccc(NC(=O)Oc2cccc3cccnc23)c(OC)c1

IC50 [10]: 48 µM
IC50 [4]: 10 µM
SMILES: COc1ccc(OC)c(NC(=O)Oc2cccc3cccnc23)c1

inhibition [1]: 72%
IC50 [4]: 5.8 µM
SMILES: COc1ccc(CNC(=O)Oc2cccc3cccnc23)cc1

IC50 [10]: 80 µM
SMILES: O=C(Nc1ccc(Br)cc1)Oc1cccc2cccnc12
inhibition at 3 µM [12]: 5%

inhibition [6]: 7%
SMILES: COc1ccc(NC(=O)COc2cccc3cccnc23)cc1
inhibition at 100 µM [13]: 26%

inhibition [1]: 0%
SMILES: COc1ccc(CC(=O)Oc2cccc3cccnc23)cc1
inhibition at 100 µM [11]: 74%

inhibition [1]: 13%
SMILES: COc1ccc(C(=O)Oc2cccc3cccnc23)cc1
inhibition at 200 µM [8]: 49%

inhibition [1]: 1%
SMILES: O=C(Nc1ccccc1Cl)Oc1cccc2cccnc12

IC50 [3]: 73 µM
SMILES: COc1ccccc1NC(=O)Nc1cccc2cccnc12
inhibition at 200 µM [8]: 4%

inhibition [1]: 69%
SMILES: O=C(Nc1ccccc1)Oc1cccc2cccnc12
inhibition at 3 µM [12]: 28%

inhibition [6]: 74%
IC50 [4]: 35 µM
SMILES: CC(NC(=O)Oc1cccc2cccnc12)c1ccccc1 (centres undefined)

IC50 [10]: 56 µM
SMILES: O=C(Nc1ccccc1)Oc1c(Cl)cc(Cl)c2cccnc12
inhibition at 200 µM [8]: 28%

IC50 [3]: 20 µM
IC50 [4]: 30 µM
SMILES: COc1ccccc1OC(=O)Nc1cccc2cccnc12

inhibition [1]: 76%
IC50 [4]: 35 µM
SMILES: C[C@@H](NC(=O)Oc1cccc2cccnc12)c1ccccc1

inhibition [6]: 52%
SMILES: COc1cccc(NC(=O)Oc2ccc3cccnc3c2)c1
inhibition at 200 µM [8]: 25%

inhibition [1]: 68%
IC50 [4]: 0.2 µM
SMILES: COc1ccc(NC(=O)Oc2cccc3ccc(C)nc23)cc1

inhibition [1]: 6%
SMILES: O=C(Nc1ccccc1Cl)Oc1ccc2cccnc2c1

IC50 [3]: 200 µM
SMILES: CCOC(=O)c1ccc(NC(=O)Oc2cccc3cccnc23)cc1
inhibition at 200 µM [8]: 44%

inhibition [1]: 69%
SMILES: O=C(Nc1ccccc1)Oc1ccc(Cl)c2cccnc12
inhibition at 3 µM [12]: 4%

Source: ChEMBL document CHEMBL1123595, “Synthesis and antilipolytic activities of quinolyl carbanilates and related analogues” (J Med Chem, 1987)
